Assay results as given in publication PMC9128166 (Cancer Science, 2022).
Entries after “also recorded” stand apart in the source; their conditions may differ. Where two headings read alike, the source gives them in different places.

Tests used:
[1] = format: in vivo, Japanese patients
[2] = Urine pharmacokinetics of parsaclisib, cycle 1 day 15; format: in vivo, Japanese patients
[3] = tested on: relapsed or refractory diffuse large B‐cell lymphoma; test: Investigator-assessed response; format: in vivo, Japanese patients
Outline: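 Investigator-assessed response by Lugano criteria in the full analysis set (all treated patients). Patients received 10 or 20 mg QD orally for 8 weeks, then the same dose QW. CT, FDG-PET or PET-CT was chosen by subtype, using the same technique as at screening. Scans ran every 8 weeks through week 24, every 12 weeks through week 96, then every 24 weeks until progression.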

[4] = Parsaclisib exposure and patient disposition; format: in vivo, Japanese patients
Outline: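 Safety population: all enrolled patients given ≥1 dose. Regimen was 10 or 20 mg QD for 8 weeks, then QW, until progression, death, unacceptable toxicity or consent withdrawal. AEs were graded by NCI CTCAE v4.03. Treatment duration (d) = last dose − first dose + 1. QW-period duration (wk) = ceiling[(last dose − first QW dose + 1)/7]. Interruptions and reductions were tallied by dosing period.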

[5] = Any postbaseline abnormality, N = 17
[6] = Worst grade postbaseline Grade 3, N = 17
[7] = Worst grade postbaseline Grade 4, N = 17
[8] = among 16 patients with grade 0 at baseline

In the case of `CCOc1c([C@H](C)n2nc(C)c3c(N)ncnc32)cc(Cl)c(F)c1[C@@H]1CNC(=O)C1` [parsaclisib], the “treatment‐emergent new or worsening decreased neutrophils to grade 3 or 4” value ([1]; 5 of 17 patients, all during first 8 weeks) is reported as 29.4%, the “Alanine aminotransferase (increased)” value [1, 5] is reported as 7 (41.2) n (%) and the “Albumin (decreased)” value [1, 5] is reported as 9 (52.9) n (%). The “Alkaline phosphatase (increased)” value [1, 5] was 7 (41.2) n (%), the “Aspartate aminotransferase (increased)” value [1, 5] was 7 (41.2) n (%) and the “Calcium (decreased)” value [1, 5] was 8 (47.1) n (%). The “Creatinine (increased)” value [1, 5] was 17 (100.0) n (%), the “Leukocytes (decreased)” value [1, 5] was 9 (52.9) n (%) and the “Neutrophils (decreased)” value [1, 5] was 12 (70.6) n (%). For the same compound, the “Platelets (decreased)” value [1, 5] was 7 (41.2) n (%), the “Potassium (increased)” value [1, 5] was 5 (29.4) n (%) and the “Sodium (decreased)” value [1, 5] was 5 (29.4) n (%). For the same compound, the “Alanine aminotransferase (increased)” value [1, 6] was 0 (0.0) n (%), the “Albumin (decreased)” value [1, 6] was 0 (0.0) n (%) and the “Alkaline phosphatase (increased)” value [1, 6] was 0 (0.0) n (%). The “Aspartate aminotransferase (increased)” value [1, 6] was 0 (0.0) n (%), the “Calcium (decreased)” value [1, 6] was 0 (0.0) n (%) and the “Creatinine (increased)” value [1, 6] was 0 (0.0) n (%). For the same compound, the “Leukocytes (decreased)” value [1, 6] was 0 (0.0) n (%), the “Neutrophils (decreased)” value [1, 6] was 4 (23.5) n (%) and the “Platelets (decreased)” value [1, 6] was 0 (0.0) n (%). For the same compound, the “Potassium (increased)” value [1, 6] was 0 (0.0) n (%), the “Sodium (decreased)” value [1, 6] was 0 (0.0) n (%) and the “Alanine aminotransferase (increased)” value [1, 7] was 0 (0.0) n (%). For the same compound, the “Albumin (decreased)” value [1, 7] was 0 (0.0) n (%), the “Alkaline phosphatase (increased)” value [1, 7] was 0 (0.0) n (%) and the “Aspartate aminotransferase (increased)” value [1, 7] was 0 (0.0) n (%). The “Calcium (decreased)” value [1, 7] was 0 (0.0) n (%), the “Creatinine (increased)” value [1, 7] was 0 (0.0) n (%) and the “Leukocytes (decreased)” value [1, 7] was 0 (0.0) n (%). For the same compound, the “Neutrophils (decreased)” value [1, 7] was 1 (5.9) n (%), the “Platelets (decreased)” value [1, 7] was 0 (0.0) n (%) and the “Potassium (increased)” value [1, 7] was 0 (0.0) n (%). For the same compound, the “Sodium (decreased)” value [1, 7] was 0 (0.0) n (%), the “shifts to increased ALT, grade 1” value [1, 8] was 5 patients and the “shifts to increased ALT, grade 2” value [1, 8] was 2 patients. The “shifts to increased AST, grade 1” value [1, 8] was 7 patients, the “treatment‐emergent elevations of ALT or AST to grade 3 or 4” value ([1]; human, in vivo) was “No treatment‐emergent worsening in aminotransferase elevations to grade 3 or 4; also recorded: no treatment‐emergent elevations of ALT or AST to grade 3 or 4” and the “elevation in ALT” value ([1]; shifts to grade 1 or 2) was 41.2%. The “elevation in AST” value ([1]; shifts to grade 1 or 2) was 41.2%, the “Fe,0-8h (unchanged parsaclisib recovered in urine)” value ([2]; Total, cycle 1 day 15, n 14, mean ± SD (text: mean (range))) was 12.1 (5.4–20.4) % and the CL renal ([2]; human, urine, oral) was 6.67 mL/min. The “BOR, CMR/CR” value ([3]; DLBCL (n = 6)) was 0 (0.0) n (%), the “BOR, NMR/SD” value ([3]; DLBCL (n = 6)) was 1 (16.7) n (%) and the “BOR, PMD/PD” value ([3]; DLBCL (n = 6)) was 3 (50.0) n (%). For the same compound, the “BOR, PMR/PR” value ([3]; DLBCL (n = 6)) was 1 (16.7) n (%), the Objective response ([3]; DLBCL (n = 6)) was 1 (16.7) n (%) and the “BOR, Not assessed” value ([3]; DLBCL (n = 6), no postbaseline response data available) was 1 (16.7) n (%). For the same compound, the ORR ([3]; DLBCL, 1 of 6 patients (partial response)) was 16.7%, the “observed PFS” value ([3]; one responder with DLBCL) was 13.8 months and the observed response duration ([3]; one responder with DLBCL) was 12.2 months. For the same compound, the “Patients with dose interruption” value ([4]; 10 mg QD + 10 mg QW (n = 3)) was 2 (66.7) n (%), the “Patients with dose reduction” value ([4]; 10 mg QD + 10 mg QW (n = 3)) was 1 (33.3) n (%) and the “Patients with dose interruption” value ([4]; 20 mg QD + 20 mg QW (n = 14)) was 8 (57.1) n (%). The “Patients with dose reduction” value ([4]; 20 mg QD + 20 mg QW (n = 14)) was 4 (28.6) n (%), the “patients who discontinued treatment due to AEs / TEAEs” value ([4]; 2 of 17 patients (varicella zoster infection, pyrexia)) was 11.8% and the “patients requiring a dose reduction” value ([4]; 5 of 17 patients) was 29.4%. The “patients remaining on study treatment at data cut‐off” value ([4]; 6 of 17 patients) was 35.3%, the “patients requiring a dose interruption during the treatment period” value ([4]; 10 of 17 patients) was 58.8% and the “Patients with dose interruption” value ([4]; Total (N = 17)) was 10 (58.8) n (%). For the same compound, the “Patients with dose reduction” value ([4]; Total (N = 17)) was 5 (29.4) n (%).
